Tests used:
[1] = Growth inhibition of human colon cancer cells after 48 hrs by SRB assay; format: functional; conditions: Cancer cell lines
In short: (§1)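 Follow-up NCI panel testing over a 5-log dose range for each cell line. GI50, TGI and LC50 were monitored, with 5-fluorouracil run as the positive control. Values are grouped by tumour subpanel.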

[2] = Growth inhibition of human SK-MEL-28 cells at 10 uM after 48 hrs by SRB assay relative to control; format: functional; conditions: SK-MEL-28, 48 h, read-out: GI
In short: (§2)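 Primary screen across the full NCI 60 human tumour cell line panel, which covers nine tumour subpanels. A single dose of 10 μM was applied to each line, and growth was recorded for each cell line.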

[3] = Growth inhibition of human SW620 cells at 10 uM after 48 hrs by SRB assay relative to control; format: functional; conditions: SW-620, 48 h, read-out: GI; in short: as §2
[4] = Growth inhibition of human non-small cell lung cancer cells after 48 hrs by SRB assay; format: functional; conditions: Cancer cell lines; in short: as §1
[5] = Growth inhibition of human BT549 cells at 10 uM after 48 hrs by SRB assay relative to control; format: functional; conditions: BT-549, 48 h, read-out: GI
In short: (§3)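 NCI 60-cell-line panel, nine tumor subpanels; compounds tested at a single dose of 10 μM in the primary screen.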

[6] = Growth inhibition of human OVCAR3 cells at 10 uM after 48 hrs by SRB assay relative to control; format: functional; conditions: OVCAR-3, 48 h, read-out: GI; in short: as §3
[7] = Growth inhibition of human SF268 cells at 10 uM after 48 hrs by SRB assay relative to control; format: functional; conditions: SF-268, 48 h, read-out: GI; in short: as §3
Leukemia cell = experiment: Potency index, ratio of 5-fluorouracil GI50 to compound GI50 for human leukemia cells; format: functional
In short: (§4)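 GI50 for each cell line came from NCI panel testing over a 5-log dose range, with 5-fluorouracil tested alongside as the reference drug. The index relates the 5-fluorouracil GI50 to the compound GI50 within each tumour subpanel.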

[8] = Growth inhibition of human SKOV3 cells at 10 uM after 48 hrs by SRB assay relative to control; format: functional; conditions: SK-OV-3, 48 h, read-out: GI; in short: as §2
[9] = Growth inhibition of human HCT15 cells at 10 uM after 48 hrs by SRB assay relative to control; format: functional; conditions: HCT-15, 48 h, read-out: GI; in short: as §3
Dihydrofolate reductase = target: T1, Dihydrofolate reductase (Bos taurus, UniProt P00376); experiment: Inhibition of bovine liver DHFR preincubated for 2 mins followed by addition of FH2 as substrate and NADPH
T1 sequence (P00376 whole entry): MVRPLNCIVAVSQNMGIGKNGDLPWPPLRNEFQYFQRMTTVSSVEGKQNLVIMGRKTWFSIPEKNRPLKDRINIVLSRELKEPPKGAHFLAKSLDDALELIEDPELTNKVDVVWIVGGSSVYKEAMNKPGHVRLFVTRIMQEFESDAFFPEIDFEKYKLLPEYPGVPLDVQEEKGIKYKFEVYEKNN

Cancer cell lines [10] = experiment: Potency index, ratio of 5-fluorouracil GI50 to compound GI50 for human renal cancer cells; format: functional; in short: as §4
[11] = Growth inhibition of human MDA-MB-231 cells at 10 uM after 48 hrs by SRB assay relative to control; format: functional; conditions: MDA-MB-231, 48 h, read-out: GI; in short: as §3
[12] = Growth inhibition of human COLO205 cells at 10 uM after 48 hrs by SRB assay relative to control; format: functional; conditions: COLO 205, 48 h, read-out: GI; in short: as §3
[13] = Growth inhibition of human prostate cancer cells after 48 hrs by SRB assay; format: functional; conditions: Cancer cell lines; in short: as §1
[14] = Growth inhibition of human K562 cells at 10 uM after 48 hrs by SRB assay relative to control; format: functional; conditions: K562, 48 h, read-out: GI; in short: as §3
[15] = Growth inhibition of human KM12 cells at 10 uM after 48 hrs by SRB assay relative to control; format: functional; conditions: KM12, 48 h, read-out: GI; in short: as §3
[16] = Growth inhibition of human OVCAR8 cells at 10 uM after 48 hrs by SRB assay relative to control; format: functional; conditions: OVCAR-8, 48 h, read-out: GI; in short: as §3
[17] = Growth inhibition of human HT-29 cells at 10 uM after 48 hrs by SRB assay relative to control; format: functional; conditions: HT-29, 48 h, read-out: GI; in short: as §3
[18] = Growth inhibition of human SN12C cells at 10 uM after 48 hrs by SRB assay relative to control; format: functional; conditions: read-out: GI; in short: as §2
[19] = Growth inhibition of human Hs 578T cells at 10 uM after 48 hrs by SRB assay relative to control; format: functional; conditions: read-out: GI; in short: as §3
[20] = Growth inhibition of human HCT116 cells at 10 uM after 48 hrs by SRB assay relative to control; format: functional; conditions: HCT-116, 48 h, read-out: GI; in short: as §3
[21] = Growth inhibition of human OVCAR5 cells at 10 uM after 48 hrs by SRB assay relative to control; format: functional; conditions: OVCAR-5, 48 h, read-out: GI; in short: as §3
[22] = Growth inhibition of human IGROV1 cells at 10 uM after 48 hrs by SRB assay relative to control; format: functional; conditions: IGROV-1, 48 h, read-out: GI; in short: as §3
[23] = Growth inhibition of human NCI-H23 cells at 10 uM after 48 hrs by SRB assay relative to control; format: functional; conditions: NCI-H23, 48 h, read-out: GI; in short: as §3
Cancer cell lines [24] = experiment: Potency index, ratio of 5-fluorouracil GI50 to compound GI50 for human breast cancer cells; format: functional; in short: as §4
[25] = Growth inhibition of human OVCAR4 cells at 10 uM after 48 hrs by SRB assay relative to control; format: functional; conditions: OVCAR-4, 48 h, read-out: GI; in short: as §3
Cancer cell lines [26] = experiment: Potency index, ratio of 5-fluorouracil GI50 to compound GI50 for human prostate cancer cells; format: functional; in short: as §4
[27] = Growth inhibition of human SK-MEL-2 cells at 10 uM after 48 hrs by SRB assay relative to control; format: functional; conditions: SK-MEL-2, 48 h, read-out: GI; in short: as §2
[28] = Growth inhibition of human SF539 cells at 10 uM after 48 hrs by SRB assay relative to control; format: functional; conditions: SF-539, 48 h, read-out: GI; in short: as §3
[29] = Growth inhibition of human NCI/ADR-RES cells at 10 uM after 48 hrs by SRB assay relative to control; format: functional; conditions: read-out: GI; in short: as §3
[30] = Growth inhibition of human SNB75 cells at 10 uM after 48 hrs by SRB assay relative to control; format: functional; conditions: SNB-75, 48 h, read-out: GI; in short: as §2
[31] = Growth inhibition of human NCI-H522 cells at 10 uM after 48 hrs by SRB assay relative to control; format: functional; conditions: NCI-H522, 48 h, read-out: GI; in short: as §3
[32] = Growth inhibition of human SK-MEL-5 cells at 10 uM after 48 hrs by SRB assay relative to control; format: functional; conditions: SK-MEL-5, 48 h, read-out: GI; in short: as §2
[33] = Growth inhibition of human A498 cells at 10 uM after 48 hrs by SRB assay relative to control; format: functional; conditions: A498, 48 h, read-out: GI; in short: as §3

Row | SMILES | GI50 [1] [µM] | LC50 [1] [µM] | TGI [1] [µM] | inhibition of growth at 10 µM [2] [%] | inhibition of growth at 10 µM [3] [%] | GI50 [4] [µM] | LC50 (concentration killing 50% of cells) [4] [µM] | TGI [4] [µM] | inhibition of growth at 10 µM [5] [%] | inhibition of growth at 10 µM [7] [%] | RatioGI50 (Leukemia cell) | inhibition of growth at 10 µM [8] [%] | inhibition of growth at 10 µM [9] [%] | IC50 (Dihydrofolate reductase) [µM] | RatioGI50 (Cancer cell lines [10]) | inhibition of growth at 10 µM [11] [%] | GI50 [13] [µM] | LC50 (concentration killing 50% of cells) [13] [µM] | TGI [13] [µM] | inhibition of growth at 10 µM [14] [%] | further results
1 | COc1cc2nc(SCc3cc(OC)c(OC)c(OC)c3)n(Cc3ccccc3)c(=O)c2cc1OC | 2.2 | > 100 | 87.8 | 60.8 | 66.6 | 3.6 | 94.5 | 63.1 | 83.2 | 62.2 | 2 - 10 | 70.2 | 79.9 | 2 | 2 - 10 | 64 | 4 | > 100 | > 100 | 89.8 | inhibition of growth at 10 µM [6]: 93.8%; inhibition of growth at 10 µM [12]: 92.6%; inhibition of growth at 10 µM [15]: 84.6%; inhibition of growth at 10 µM [16]: < 10%; inhibition of growth at 10 µM [17]: 89.4%; inhibition of growth at 10 µM [18]: 58.8%; inhibition of growth at 10 µM [19]: 73.3%; inhibition of growth at 10 µM [20]: 85.4%; inhibition of growth at 10 µM [21]: 46.3%; inhibition of growth at 10 µM [22]: 60.8%; inhibition of growth at 10 µM [23]: 79.6%; RatioGI50 (Cancer cell lines [24]): 2 - 10; inhibition of growth at 10 µM [25]: 55.8%; RatioGI50 (Cancer cell lines [26]): 2 - 10
2 | COc1ccc(-n2c(SCc3cc(OC)c(OC)c(OC)c3)nc3ccc(C)cc3c2=O)c(OC)c1 | 4.4 | > 100 | 87.4 | 59.2 | 27.9 | 17.7 | > 100 | 96.5 | 67.9 | 55.9 | 2 - 10 | 54.7 | 76.4 | 3 | 2 - 10 | 55.2 | 3.7 | > 100 | > 100 | 85.6 | inhibition of growth at 10 µM [27]: < 10%; inhibition of growth at 10 µM [28]: 80%; inhibition of growth at 10 µM [29]: 98.6%; inhibition of growth at 10 µM [30]: 70.4%; inhibition of growth at 10 µM [31]: < 10%; inhibition of growth at 10 µM [15]: 81.9%; inhibition of growth at 10 µM [16]: 54.5%; inhibition of growth at 10 µM [17]: 88.8%; inhibition of growth at 10 µM [18]: 54.8%; inhibition of growth at 10 µM [19]: 93.3%; inhibition of growth at 10 µM [20]: 81.9%; inhibition of growth at 10 µM [32]: 82.4%; inhibition of growth at 10 µM [21]: 56.8%; inhibition of growth at 10 µM [22]: 64.3%; inhibition of growth at 10 µM [23]: 82.2%; RatioGI50 (Cancer cell lines [24]): 2 - 10; inhibition of growth at 10 µM [25]: 42.6%; RatioGI50 (Cancer cell lines [26]): 2 - 10
3 | COc1ccccc1-n1c(SCc2cc(OC)c(OC)c(OC)c2)nc2ccc(Cl)cc2c1=O | 3.1 | > 100 | > 100 | 50.7 | 83.2 | 5.8 | > 100 | > 100 | 60.5 | 58.4 | 2 - 10 | 40.6 | 72.2 | 0.1 | 2 - 10 | 44.3 | 5.9 | > 100 | > 100 | 87.3 | inhibition of growth at 10 µM [27]: < 10%; inhibition of growth at 10 µM [6]: 99.5%; inhibition of growth at 10 µM [28]: 35.5%; inhibition of growth at 10 µM [29]: 79.8%; inhibition of growth at 10 µM [31]: < 10%; inhibition of growth at 10 µM [12]: 72%; inhibition of growth at 10 µM [15]: 83.6%; inhibition of growth at 10 µM [16]: 44.7%; inhibition of growth at 10 µM [17]: 92.3%; inhibition of growth at 10 µM [18]: 29.7%; inhibition of growth at 10 µM [19]: 60.4%; inhibition of growth at 10 µM [20]: 78.9%; inhibition of growth at 10 µM [32]: 72.3%; inhibition of growth at 10 µM [21]: 46.7%; inhibition of growth at 10 µM [22]: 52.3%; inhibition of growth at 10 µM [23]: 63.9%; inhibition of growth at 10 µM [33]: 95%; RatioGI50 (Cancer cell lines [24]): 2 - 10; inhibition of growth at 10 µM [25]: 37%; RatioGI50 (Cancer cell lines [26]): 2 - 10

— ChEMBL document CHEMBL3860041, “Synthesis, biological evaluation and molecular modeling study of some new methoxylated 2-benzylthio-quinazoline-4(3H)-ones as nonclassical antifolates” (Bioorg Med Chem Lett, 2016)
